Assay [1] concerns RAW264.7. The assay can be described thus: Antiinflammatory activity in LPS-stimulated mouse RAW264.7 cells assessed as effect on TNFalpha formation at 30 uM pretreated 1 hr before LPS challenge measured after 24 hrs. Format: functional. In a few lines:
(§1)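 Medium from RAW 264.7 macrophages (2 × 10⁵ cells/well, adhered overnight) pretreated 1 h at 37 °C with drug or 0.5% DMSO vehicle and then given 1 µg/mL LPS (E. coli 0111:B4) for 24 h. Supernatant stored at -70 °C, and TNF-α quantified by ELISA kit per manufacturer. Mean ± SEM, n = 3.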

The subject of assay [2] is RAW264.7. The assay can be described thus: Antiinflammatory activity in LPS-stimulated mouse RAW264.7 cells assessed as effect on TNFalpha formation pretreated 1 hr before LPS challenge measured after 24 hrs. The assay is classed as functional, cell-based. In outline: as §1
Assay [3] concerns RAW264.7. The assay can be described thus: Antiinflammatory activity in LPS-stimulated mouse RAW264.7 cells assessed as effect on NO production at 10 uM pretreated 1 hr before LPS challenge measured after 24 hrs. The assay is classed as functional. In a few lines:
(§2)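 RAW 264.7 cells in DMEM with 10% FBS and antibiotics, 2 × 10⁵ cells/well, adhered overnight. Pretreated 1 h at 37 °C with drug or vehicle (final DMSO 0.5%), then stimulated with 1 µg/mL E. coli 0111:B4 LPS for 24 h. Medium nitrite measured by Griess reaction (sulfanilamide, HCl, naphthylethylenediamine, 10 min room temperature, A550) against a NaNO2 standard curve. Mean ± SEM, n = 3.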

Assay [4] concerns RAW264.7. The assay can be described thus: Antiinflammatory activity in LPS-stimulated mouse RAW264.7 cells assessed as effect on NO production at 30 uM pretreated 1 hr before LPS challenge measured after 24 hrs. Format: functional. In outline:
as §2

A short description of assay [5]: Cytotoxicity against mouse 212 cells by MTT assay. Format: functional. The following applies: read-out: ED50 (the source's name). In outline:
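Ha-ras-inducible NIH/3T3-derived 212 cells maintained in MEM alpha with 10% FBS and antibiotics, with 10 mM HEPES pH 7.3 added for the assay. Seeded at (1-3) × 10³ cells/well, allowed 6 h to attach, then exposed to drug 6 days at 37 °C. MTT pulse 4 h, SDS/HCl lysis, absorbance at 550 nm. Cell death expressed as percent MTT inhibition.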
For orientation: Tetrazolium dyes change colour on reduction, which living cells bring about.

A short description of assay [6]: Cytotoxicity against human Hep3B cells by MTT assay. Particulars: read-out: ED50 (the source's name). The assay is classed as functional, Hep 3B2. In a few lines:
(§3)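 Human lines from ATCC grown in DMEM with 10% FBS, 2 mM L-glutamine, penicillin and streptomycin, plus 10 mM HEPES pH 7.3 for the assay. (1-3) × 10³ cells/well, 6 h attachment, then drug exposure for 6 days at 37 °C. MTT added for 4 h, cells lysed in 10% SDS/0.01 M HCl, A550 read. Death calculated as percent MTT inhibition.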

The test system of another assay is HepG2. The assay can be described thus: Cytotoxicity against human HepG2 cells by MTT assay. The assay is classed as functional. The following applies: read-out: ED50 (the source's name). In a few lines:
as §3

The test system of another assay is HT-29. The assay can be described thus: Cytotoxicity against human HT-29 cells by MTT assay. Format: functional. Particulars: read-out: ED50 (the source's name). In outline: (§4)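 Cells grown in DMEM with 10% FBS plus antibiotics; assay medium supplemented with 10 mM HEPES pH 7.3, 37 °C CO2 incubator. (1-3) × 10³ cells/100 µL seeded, 6 h attachment, drug exposure 6 days. MTT added for 4 h at 37 °C, cells lysed in 10% SDS/0.01 M HCl, A550 read; cell death expressed as % MTT inhibition versus cell-only and medium-blank wells.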

For the next assay, the system named is HCT-116. The assay can be described thus: Cytotoxicity against human HCT116 cells by MTT assay. Format: functional. The following applies: read-out: ED50 (the source's name). In a few lines: as §4
Another assay has as its system Ca-Ski. The assay can be described thus: Cytotoxicity against human CaSKi cells by MTT assay. The assay is classed as functional. The following applies: read-out: ED50 (the source's name). In a few lines:
as §3

The test system of another assay is SiHa. The assay can be described thus: Cytotoxicity against human SiHa cells by MTT assay. Format: functional. The following applies: for EC50: Homo sapiens, SiHa, read-out: ED50 (the source's name). In a few lines: as §3
Assay [7] relates to RAW264.7. The assay can be described thus: Antiinflammatory activity in LPS-stimulated mouse RAW264.7 cells assessed as effect on NO production pretreated 1 hr before LPS challenge measured after 24 hrs. Format: functional, cell-based. In a few lines: as §2
Assay [8] relates to RAW264.7. The assay can be described thus: Antiinflammatory activity in LPS-stimulated mouse RAW264.7 cells assessed as effect on NO production at 3 uM pretreated 1 hr before LPS challenge measured after 24 hrs. Format: functional. In a few lines:
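RAW 264.7 cells at 2 × 10⁵ per well in DMEM/10% FBS, adhered overnight. Pretreated 1 h at 37 °C with drug or vehicle (DMSO fixed at 0.5% final), then LPS (E. coli 0111:B4) 1 µg/mL for 24 h. Medium nitrite measured by Griess reaction (10 min RT, A550) against NaNO2 standard curve; mean ± SEM, n = 3, compared with control.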

The test system of the next assay is MCF7. The assay can be described thus: Cytotoxicity against human MCF7 cells by MTT assay. Particulars: read-out: ED50 (the source's name). The assay is classed as functional. In a few lines: as §4
Assay [9] can be described thus: Cytotoxicity against human MCF7-ras cells by MTT assay. The following applies: read-out: ED50 (the source's name). The assay is classed as functional. In a few lines: as §4
The subject of assay [10] is RAW264.7. The assay can be described thus: Antiinflammatory activity in LPS-stimulated mouse RAW264.7 cells assessed as effect on NO production at 1 uM pretreated 1 hr before LPS challenge measured after 24 hrs. Format: functional. In outline: as §2
Assay [11] relates to RAW264.7. The assay can be described thus: Antiinflammatory activity in LPS-stimulated mouse RAW264.7 cells assessed as effect on TNFalpha formation at 0.3 uM pretreated 1 hr before LPS challenge measured after 24 hrs. Format: functional. In outline: as §1
For assay [12], the system named is RAW264.7. The assay can be described thus: Antiinflammatory activity in LPS-stimulated mouse RAW264.7 cells assessed as effect on TNFalpha formation at 0.1 uM pretreated 1 hr before LPS challenge measured after 24 hrs. Format: functional. In a few lines: as §1
For assay [13], the system named is RAW264.7. The assay can be described thus: Antiinflammatory activity in LPS-stimulated mouse RAW264.7 cells assessed as effect on NO production at 0.3 uM pretreated 1 hr before LPS challenge measured after 24 hrs. The assay is classed as functional. In outline: as §2

SMILES strings stand for the structures. Values after ≈ are worked out from the molar mass of the structure shown. Numbered stars: 1 amine (or outer) side, 2 acyl side, 3 side chain; on linkers, the order of the positions; unused ones are H or OH. Bridge positions count the residues as written; N and C are the ends. Square brackets hold non-standard residues; d marks the D form. Peptide text beside a SMILES is read from it. I, II: the chains in the order shown. Actinocin(1to9) = Cc1c2oc3c(C)ccc(C(=O)[*:2])c3nc-2c(C(=O)[*:1])c(N)c1=O; NMeV = CN[C@H](C(=O)O)C(C)C; Sar = CNCC(=O)O

As a reminder, the inhibition is the drop in the measured response relative to a control, in per cent. As for `COc1cc2c(O[C@@H]3OC[C@](O)(CO[C@@H]4OC[C@@H](O)[C@H](O)[C@H]4O)[C@H]3O[C@H]3OC[C@@H](O)[C@@H](O[C@@H]4OC[C@](O)(CO)[C@H]4O)[C@@H]3O)c3c(c(-c4ccc5c(c4)OCO5)c2cc1OC)C(=O)OC3`, the inhibition at 30 µM in the assay with RAW264.7 [1] is -26%.
Broadly, the IC50 is the concentration needed to halve the response being measured. With `C[C@@H]1C[C@H]2[C@@H]3CCC4=CC(=O)C=C[C@]4(C)[C@@]3(F)[C@@H](O)C[C@]2(C)[C@@]1(O)C(=O)CO` [DEXAMETHASONE], the IC50 with RAW264.7 [2] is 700 nM.
Take `COc1cc2c(O)c3c(c(-c4ccc5c(c4)OCO5)c2cc1OC)C(=O)OC3` [DIPHYLLIN]: in the assay on RAW264.7 [3], the inhibition at 10 µM was -28.4%. Moreover, the inhibition at 30 µM was -0.5% with RAW264.7 [4] and -22.2% with RAW264.7 [1]. In addition, the EC50 was 2.7 µg/mL (≈ 7.1 µM) in [5]; 3.6 µg/mL (≈ 9.46 µM) in [6]; 0.4 µg/mL (≈ 1.05 µM) in the assay on HepG2; 2.5 µg/mL (≈ 6.57 µM) in the assay with HT-29; 0.8 µg/mL (≈ 2.1 µM) with HCT-116.
Take `Cc1c2oc3c(C)ccc(C(=O)N[C@@H]4C(=O)N[C@H](C(C)C)C(=O)N5CCC[C@H]5C(=O)N(C)CC(=O)N(C)[C@@H](C(C)C)C(=O)O[C@@H]4C)c3nc-2c(C(=O)N[C@@H]2C(=O)N[C@H](C(C)C)C(=O)N3CCC[C@H]3C(=O)N(C)CC(=O)N(C)[C@@H](C(C)C)C(=O)O[C@@H]2C)c(N)c1=O` [DACTINOMYCIN] (I: T[dV]P[Sar][NMeV] / II: T[dV]P[Sar][NMeV]; ester I:1-I:C, II:1-II:C; linker I:N-II:N via Actinocin(1to9)): in the assay on Ca-Ski, the EC50 is 0.0019 µg/mL (≈ 0.00151 µM). In addition, the ED50 with SiHa is recorded as 8.1 ×10⁻⁴ ug/ml.
On to `O=c1[nH]cc(F)c(=O)[nH]1` [FLUOROURACIL], for which the EC50 came to 0.0715 µg/mL (≈ 0.55 µM) in assay [6], 0.033 µg/mL (≈ 0.254 µM) in the assay on HepG2, 0.074 µg/mL (≈ 0.569 µM) in the assay with HT-29 and 0.48 µg/mL (≈ 3.69 µM) in the assay with HCT-116.
As to `CC(=N)NCc1cccc(CN)c1` [1400W], the IC50 with RAW264.7 [7] is 3100 nM.
In the case of `COc1cc2c(O[C@@H]3OC[C@](O)(CO)[C@H]3O)c3c(c(-c4ccc5c(c4)OCO5)c2cc1OC)C(=O)OC3` [TUBERCULATIN], in the assay with RAW264.7 [8], the inhibition at 3 µM was 16.9%. For the same compound, the EC50 amounted to 0.014 µg/mL (≈ 0.0273 µM) in assay [6]; 0.12 µg/mL (≈ 0.234 µM) in the assay with SiHa; 0.04 µg/mL (≈ 0.0781 µM) with HepG2; 0.29 µg/mL (≈ 0.566 µM) in the assay on HT-29; 0.28 µg/mL (≈ 0.546 µM) in the assay on HCT-116; 0.97 µg/mL (≈ 1.89 µM) in the assay with MCF7. In addition, in [9], the EC50 was 0.09 µg/mL (≈ 0.176 µM).
With `COc1cc2c(OC)c3c(c(-c4ccc5c(c4)OCO5)c2cc1OC)C(=O)OC3` [JUSTICIDIN A], in the assay with RAW264.7 [10], the inhibition at 1 µM was found to be 19.8%. In addition, the inhibition at 0.3 µM was -158% with RAW264.7 [11] and 20.3% in the assay on RAW264.7 [13]. Further, the EC50 in assay [5] worked out at 0.0227 µg/mL (≈ 0.0576 µM); in the assay on Ca-Ski, 0.003 µg/mL (≈ 0.00761 µM); in assay [6] it was 0.029 µg/mL (≈ 0.0735 µM); with SiHa, 0.0074 µg/mL (≈ 0.0188 µM); with HepG2 it was 0.02 µg/mL (≈ 0.0507 µM); in the assay on MCF7 it was 0.39 µg/mL (≈ 0.989 µM). Also, the EC50 in assay [9] was 0.074 µg/mL (≈ 0.188 µM). Besides, the inhibition at 0.1 µM in the assay with RAW264.7 [12] is -6%.
As for `COc1cc2c(O[C@@H]3OC[C@](O)(CO)[C@H]3O[C@H]3OC[C@@H](O)[C@@H](O)[C@@H]3O)c3c(c(-c4ccc5c(c4)OCO5)c2cc1OC)C(=O)OC3`, the EC50 turned out to be 3.1 µg/mL (≈ 4.81 µM) in [5], 3.1 µg/mL (≈ 4.81 µM) in [6], 3.9 µg/mL (≈ 6.05 µM) with HepG2 and 6.7 µg/mL (≈ 10.4 µM) with HT-29.
As for `COc1cc2c(O[C@@H]3OC[C@](O)(CO[C@@H]4OC[C@@H](O)[C@H](O)[C@H]4O)[C@H]3O[C@H]3OC[C@@H](O)[C@@H](O)[C@@H]3O)c3c(c(-c4ccc5c(c4)OCO5)c2cc1OC)C(=O)OC3`, the inhibition at 30 µM in the assay on RAW264.7 [1] stood at 18.7%.

Values taken from ChEMBL document CHEMBL1148106, “Potent cytotoxic lignans from Justicia procumbens and their effects on nitric oxide and tumor necrosis factor-alpha production in mouse macrophages” (J Nat Prod, 2002).
